Reference: ChEMBL document CHEMBL1128504, “Novel, potent, and orally active substance P antagonists: synthesis and antagonist activity of N-benzylcarboxamide derivatives of pyrido[3,4-b]pyridine” (J Med Chem, 1995)
pIC50: −log10 of the molar value.

Legend:
[1] = system: Cavia porcellus; assay: Percent inhibition of capsaicin-induced plasma extravasation in guinea-pig trachea at 3 mg/kg intravenous administration; type: functional
[2] = target: Substance-P receptor (Homo sapiens, UniProt P25103); assay: Inhibition of [125I]-BH-Substance P binding to tachykinin receptor 1 in human IM-9 cells; type: cell-based
[3] = system: Cavia porcellus; assay: Inhibition of capsaicin-induced plasma extravasation in guinea-pig trachea on intravenous administration; type: functional
[4] = system: Cavia porcellus; assay: Inhibition of capsaicin-induced plasma extravasation in guinea-pig trachea on peroral administration; type: functional; conditions: po
In short: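 Male Hartley guinea pigs (n = 6); sample given orally 45 min before pentobarbital 35 mg/kg ip. Capsaicin […] plus Evans' blue 20 mg/kg iv in ethanol-saline (3:7); trachea removed 10 min later after saline perfusion. Dye extracted in acetone-sodium sulfate and read at 620 nm per g tissue. Inhibition calculated relative to blank and control means.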

Chain of Substance-P receptor (P25103 whole entry): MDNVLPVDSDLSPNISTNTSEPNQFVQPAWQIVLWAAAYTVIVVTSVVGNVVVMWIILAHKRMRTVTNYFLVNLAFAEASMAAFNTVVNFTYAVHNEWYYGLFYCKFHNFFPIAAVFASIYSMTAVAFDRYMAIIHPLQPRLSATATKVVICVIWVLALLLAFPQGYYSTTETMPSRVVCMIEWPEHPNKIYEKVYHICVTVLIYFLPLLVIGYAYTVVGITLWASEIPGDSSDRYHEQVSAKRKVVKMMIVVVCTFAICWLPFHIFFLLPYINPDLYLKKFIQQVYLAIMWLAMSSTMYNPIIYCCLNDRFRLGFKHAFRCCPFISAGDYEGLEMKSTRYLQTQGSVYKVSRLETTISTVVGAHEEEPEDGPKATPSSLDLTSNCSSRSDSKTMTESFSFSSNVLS

Row | SMILES | pIC50 [2] | further results
1 | COc1ccccc1CNCc1c(-c2ccccc2)c2cc(C)c(C)cc2c(=O)n1C |  | inhibition in vivo at 3 mg/kg [1]: 36.3%
2 | Cn1c(C(=O)NCc2cc(C(F)(F)F)cc(C(F)(F)F)c2)c(-c2ccc(F)cc2)c2cccnc2c1=O | 8.96 | ED50 [3]: 0.48 mg/kg
3 | Cc1cc2c(-c3ccccc3)c(C(=O)N(C)Cc3cc(C(F)(F)F)cc(C(F)(F)F)c3)n(C)c(=O)c2cc1C |  | ED50 [3]: 0.49 mg/kg
4 | Cc1cc2c(-c3ccccc3)c(CNCc3cc(C(F)(F)F)cc(C(F)(F)F)c3)n(C)c(=O)c2cc1C | 6.60 | 
5 | Cc1cc2c(-c3ccccc3)c(NC(=O)N(C)Cc3ccccc3)n(C)c(=O)c2cc1C |  | inhibition in vivo at 3 mg/kg [1]: 57.3%
6 | Cc1ccccc1-c1c(C(=O)N(C)Cc2cc(C(F)(F)F)cc(C(F)(F)F)c2)n(C)c(=O)c2ccccc12 |  | ED50 [3]: 0.18 mg/kg; ED50 [4]: 0.81 mg/kg
7 | COc1ccccc1CNC(=O)c1c(-c2ccccc2C)c2ccccc2c(=O)n1C | 6.33 | 
8 | Cc1cc2c(-c3ccccc3)c(NC(=O)NCc3ccccc3)n(C)c(=O)c2cc1C | 6.85 | 
9 | Cc1ccccc1-c1c(C(=O)NCc2cc(C(F)(F)F)cc(C(F)(F)F)c2)n(C)c(=O)c2ccccc12 |  | ED50 [3]: 1.1 mg/kg
10 | COc1ccccc1CNC(=O)c1c(-c2ccccc2)c2ccccc2c(=O)n1C | 6.07 | 
11 | COc1ccccc1CN(C)C(=O)c1c(-c2ccc(F)cc2)c2cccnc2c(=O)n1C |  | ED50 [3]: 0.084 mg/kg
12 | CN(Cc1c(-c2ccccc2)c2ccccc2c(=O)n1C)C(=O)Cc1cc(C(F)(F)F)cc(C(F)(F)F)c1 | 6.96 | 
13 | COc1ccccc1CN(C)Cc1c(-c2ccccc2)c2cc(C)c(C)cc2c(=O)n1C | 6.10 | 
14 | Cc1cc2c(-c3ccccc3)c(NC(=O)N(C)Cc3ccccc3Cl)n(C)c(=O)c2cc1C |  | inhibition in vivo at 3 mg/kg [1]: 58.5%
15 | Cc1ccc(-c2c(C(=O)N(C)Cc3cc(C(F)(F)F)cc(C(F)(F)F)c3)n(C)c(=O)c3ncccc23)cc1 [7-METHYL-8-OXO-5-P-TOLYL-7,8-DIHYDRO-[1,7]NAPHTHYRIDINE-6-CARBOXYLIC ACID (3,5-BIS-TRIFLUOROMETHYL-BENZYL)-METHYL-AMIDE (STRUCTURAL MIX)] | 8.15 | ED50 [4]: 0.11 mg/kg
16 | COc1ccccc1CN[C@H]1CCCN[C@H]1c1ccccc1 [CP-99994] |  | ED50 [3]: 0.017 mg/kg; ED50 [4]: 8.7 mg/kg

Continued by rising pIC50 [2], values first:

Row | pIC50 [2] | SMILES | further results
17 | 5.96 | CN(Cc1ccccc1)C(=O)Nc1c(-c2ccccc2)c2ccccc2c(=O)n1C | 
18 | 6.08 | Cc1cccc(NC(=O)Nc2c(-c3ccccc3)c3cc(C)c(C)cc3c(=O)n2C)c1 | 
19 | 6.22 | CN(Cc1cc(C(F)(F)F)cc(C(F)(F)F)c1)Cc1c(-c2ccccc2)c2ccccc2c(=O)n1C | 
20 | 6.32 | CN(Cc1ccccc1Cl)C(=O)Nc1c(-c2ccc(F)cc2)c2ccccc2c(=O)n1C | 
21 | 6.34 | COc1ccccc1CNCc1c(-c2ccccc2)c2ccccc2c(=O)n1C | 
22 | 7.27 | Cc1cc2c(-c3ccccc3)c(NC(=O)N(C)Cc3cc(C(F)(F)F)cc(C(F)(F)F)c3)n(C)c(=O)c2cc1C | 
23 | 7.49 | Cc1cc(C)cc(CN(C)C(=O)c2c(-c3ccccc3C)c3ccccc3c(=O)n2C)c1 | 
24 | 7.49 | CN(Cc1ccccc1Cl)C(=O)c1c(-c2ccc(F)cc2)c2cccnc2c(=O)n1C | 
25 | 7.55 | Cc1cc(C)cc(CN(C)C(=O)Nc2c(-c3ccccc3)c3cc(C)c(C)cc3c(=O)n2C)c1 | 
26 | 8.29 | Cc1cc(C)cc(CN(C)C(=O)c2c(-c3ccc(F)cc3)c3cccnc3c(=O)n2C)c1 | 
27 | 8.36 | Cc1ccc(-c2c(C(=O)N(C)Cc3cc(C)cc(C)c3)n(C)c(=O)c3ncccc23)cc1 | 
28 | 8.47 | Cc1ccc(-c2c(C(=O)N(C)Cc3cc(Cl)cc(Cl)c3)n(C)c(=O)c3ncccc23)cc1 | 
29 | 9.40 | CN(Cc1cc(C(F)(F)F)cc(C(F)(F)F)c1)C(=O)c1c(-c2ccc(F)cc2)c2ccccc2c(=O)n1C | ED50 [3]: 0.063 mg/kg; ED50 [4]: 1 mg/kg
30 | 9.60 | CN(Cc1cc(C(F)(F)F)cc(C(F)(F)F)c1)C(=O)c1c(-c2ccccc2)c2cccnc2c(=O)n1C | ED50 [3]: 0.027 mg/kg; ED50 [4]: 0.17 mg/kg
31 | 9.68 | CN(Cc1cc(C(F)(F)F)cc(C(F)(F)F)c1)C(=O)c1c(-c2ccc(F)cc2)c2cccnc2c(=O)n1C | ED50 [3]: 0.017 mg/kg; ED50 [4]: 0.068 mg/kg
